Assay outcomes deposited in PubChem BioAssay by several laboratories.
Hep lipid drop: inhibitors of hepatocyte lipid droplet formation, primary screen, imaging, high-throughput imaging, BODIPY stain; inhibition, % at 6.5 µM; 240,000 tested, 0.4% active; AML12 mouse hepatocytes, oleate lipid droplets;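 active means lipid droplet intensity inhibited by at least 50%, with more than 500 cells counted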
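System: AML12 hepatocytes (mouse). Probe or stimulus: oleic acid at 100 µM to induce lipid droplet formation. Times: overnight treatment with compound plus oleate. Detection: Image-based BODIPY and DAPI two-channel analysis. Evaluation: percent inhibition of filter-corrected integrated lipid droplet intensity per well.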
HTR2A ag: mouse Htr2a agonists via beta-arrestin recruitment, primary screen, cell-based, luminescence; 5-hydroxytryptamine receptor 2A (Mus musculus), P35363; CHO-K1 mHTR2A beta-arrestin complementation; percent of 30 µM serotonin response; activation, % at 7.6 µM; 360,000 tested, 0.66% active;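 active means activation above a run cutoff, the mean activation of all tested compounds plus 3 SD, cut at about 14% in these data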;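 further: 0% = plate median of compound wells and 100% = 30 µM serotonin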
Target sequence (P35363 whole entry, looked up): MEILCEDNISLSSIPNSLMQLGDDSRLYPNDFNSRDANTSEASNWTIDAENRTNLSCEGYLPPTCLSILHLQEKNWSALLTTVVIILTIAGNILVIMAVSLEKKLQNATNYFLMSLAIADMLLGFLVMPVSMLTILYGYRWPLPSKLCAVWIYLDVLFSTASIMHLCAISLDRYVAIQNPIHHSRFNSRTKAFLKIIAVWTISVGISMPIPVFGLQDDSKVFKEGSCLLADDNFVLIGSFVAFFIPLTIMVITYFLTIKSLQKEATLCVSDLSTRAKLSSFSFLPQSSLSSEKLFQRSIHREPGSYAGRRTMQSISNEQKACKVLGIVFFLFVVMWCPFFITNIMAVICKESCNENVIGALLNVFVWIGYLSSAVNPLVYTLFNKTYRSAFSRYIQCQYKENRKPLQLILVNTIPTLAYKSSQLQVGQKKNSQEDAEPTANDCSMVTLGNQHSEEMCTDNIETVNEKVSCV
PfM18AAP inh-1: PfM18AAP inhibitors, malaria aminopeptidase, primary screen, biochemical, QFRET, recombinant enzyme. M18 aspartyl aminopeptidase (Plasmodium falciparum 3D7). 290,000 tested, 1.2% active. inhibition, % at 7.35 µM. H-Glu-NHMec fluorogenic cleavage. AID 1822, 2009;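 active means inhibition above the campaign mean inhibition over all tested compounds plus 3 SD, cut at about 28% in these data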;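 further: 0% = plate median of test compound wells and 100% = 2 mM ZnCl2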
Arr AP2 block: inhibitors of beta-arrestin/AP2 binding, primary screen, biochemical, GPCR trafficking, flow cytometry | beta-arrestin 1 C-terminal peptide binding to AP2 beta2-adaptin appendage (human) | FITC-arrestin peptide / GST-AP2 beads; AP2 beta2 appendage carries R879A mutation | inhibition, % at 10 µM | 340,000 tested, 0.31% active | AID 504490, 2011;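 active means inhibition above a set limit, near 3 SD of compounds lacking own fluorescence, cut at about 54% in these data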;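 further: plate controls were DMSO wells for no effect and 5 µM unlabelled arrestin peptide for full effect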
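Material – GST-tagged AP2 beta2-adaptin appendage (R879A) on 4 µm glutathione beads · Probe or stimulus – fluorescein-tagged arrestin peptide at 50 nM final · Timing – 12 min plus 1 h, RT · Detection – bead flow cytometry, FITC channel · Read-out basis – inhibition as reduced fluorescein signal on beads, percent · Medium – PBS plus Tween 20 (0.05%) and BSA (0.1%)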
HGIII-sPLA2 inh: human group III sPLA2 inhibitors, primary screen, biochemical, QFRET, BODIPY PC-A2 liposome substrate; Group 3 secretory phospholipase A2 (Homo sapiens), Q9NZ20; inhibition, % at 12.2 µM; 370,000 tested, 0.56% active; QFRET BODIPY PC-A2 liposome hydrolysis, fluorescence;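 active means inhibition above mean plus 3 SD of compounds lying within the high and low control bounds, cut at about 19% in these data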;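 further: 0% = median of test compound wells and 100% = no enzyme DMSO wells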
CendR NRP1 mod: modulators of CendR peptide binding to NRP-1, primary screen, biochemical, fluorescence polarization, uHTS. Neuropilin-1 (Homo sapiens), O14786. FAM-RPARPAR peptide binding to NRP-1. inhibition, % at 25 µM. 360,000 tested, 0.85% active. AID 602438, 2012;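 active means inhibition or corrected inhibition above about 18%, plus a signal ratio from 0.5 to 1.5, limit read from the data, passing the limit was not always enough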
PfM18AAP inh-2: PfM18AAP inhibitors, malaria aminopeptidase, confirmation, biochemical, QFRET, recombinant enzyme, triplicate. inhibition, % at 7.35 µM. H-Glu-NHMec fluorogenic cleavage. shares compounds with PfM18AAP inh-1. 2,400 tested, 28% active. AID 2170, 2009;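 active means mean inhibition over replicate wells above the hit cutoff set for the earlier primary screen, cut at about 29% in these data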;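 further: 0% = median of test compound wells and 100% = 2 mM ZnCl2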
CTSL1 counter: cathepsin L1 inhibitors, retest, confirmation, counter-screen for PFM18AAP inhibitor project, biochemical, QFRET, triplicate. shares compounds with PfM18AAP inh-1. purified cathepsin L1, Z-Leu-Arg-MCA fluorescence. inhibition, % at 5.96 µM. 2,400 tested, under 10 active;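 active means average inhibition across replicates above the hit cutoff set in the earlier primary screen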;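 further: 0% = median of test compound wells and 100% = Z-Phe-Ala-diazomethylketone 1 µM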
Target sequence (P07711 whole entry, looked up): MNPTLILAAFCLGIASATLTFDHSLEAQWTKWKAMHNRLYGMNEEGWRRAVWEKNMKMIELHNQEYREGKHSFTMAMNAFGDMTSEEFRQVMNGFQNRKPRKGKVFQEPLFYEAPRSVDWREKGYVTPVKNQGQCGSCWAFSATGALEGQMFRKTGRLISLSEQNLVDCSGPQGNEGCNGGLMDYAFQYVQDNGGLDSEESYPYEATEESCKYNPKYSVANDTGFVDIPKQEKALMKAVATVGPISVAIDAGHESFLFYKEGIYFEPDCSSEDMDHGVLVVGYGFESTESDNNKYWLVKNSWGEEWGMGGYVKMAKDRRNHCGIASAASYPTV
An asterisk follows results filed as active; · = no result given. Most compounds without a hit are left out; they make up all but 3.3% or so of the library.

SMILES | Hep lipid drop | HTR2A ag | PfM18AAP inh-1 | Arr AP2 block | HGIII-sPLA2 inh | CendR NRP1 mod | PfM18AAP inh-2 | CTSL1 counter
O=C(NS(=O)(=O)c1ccccc1)c1ccccc1 | -1.1 | -5.0 | -6.7 | 6.3 | 0.9 | -2.9 | · | ·
Cc1cc2cc(CNC(=O)c3cc4ccccc4o3)ccc2n1C | · | · | 14.9 | · | · | · | · | ·
Cc1cc(SCC(=O)N/N=C/c2ccc(O)c(O)c2)nc2ccccc12 | 4.6 | -2.5 | 56.0* | -1.7 | -2.0 | -31.5 | 43.4* | 2.3
CCCS(=O)(=O)c1c(S(=O)(=O)CCC)c2cnccn2c1C(=O)c1ccc(CC)cc1 | -61.2 | -1.6 | -1.2 | 7.4 | 0.0 | 19.7 | · | ·
BrC(=C\c1ccccc1)/C=N/Nc1ccc2nncn2n1 | -8.2 | -6.7 | 32.1* | -6.5 | 6.5 | 0.1 | -17.3 | -1.5
O=C(NC1CCCCC1)c1nc(-c2c(F)cccc2F)oc1-c1ccccc1 | · | -2.1 | · | · | 11.0 | 8.4 | · | ·
O=C(N/N=C/c1ccc(O)c(O)c1)c1ccc(CSc2cccc3cccnc23)cc1 | -0.8 | -3.5 | 57.2* | 7.6 | 2.9 | -36.1 | 48.7* | -4.6
BrC(=C\c1ccccc1)/C=N/n1cnnc1 | -12.1 | -1.7 | 68.2* | 17.3 | 9.9 | 2.0 | 60.8* | 3.9
NS(=O)(=O)c1ccc(-c2ccc(/C=C3\NC(=S)NC3=O)o2)cc1 | 1.2 | 1.7 | 37.4* | 26.7 | -2.1 | -18.9 | 11.5 | -0.9
CCCn1c(=O)c2[nH]cnc2n(-c2ccccc2C)c1=O | -0.5 | 2.3 | -1.0 | -16.8 | 2.5 | 0.8 | · | ·
O=C(Nn1cnnc1)c1ccc(Cl)c([N+](=O)[O-])c1 | 0.9 | -1.3 | 44.3* | 9.1 | -4.8 | -0.8 | 43.8* | -4.0
O=C(CSc1nc2ccccc2o1)N/N=C/c1ccc(O)c(O)c1 | 2.6 | -4.1 | 62.2* | 9.3 | -10.1 | -24.7 | 51.9* | -2.9
COc1cc(-c2nc(=S)[nH][nH]2)cc(OC)c1OC | 5.6 | 0.4 | 35.3* | -3.0 | -3.7 | 6.6 | 26.4 | -5.8
Cc1ccccc1OCCC(=O)Nc1ccc(S(=O)(=O)N2CCCC2)cc1 | · | -0.7 | · | · | -12.9 | -0.1 | · | ·
Cc1cc(SCC(=O)N/N=C/c2ccc(O)c(O)c2)c(C)cc1Br | -2.3 | 0.3 | 54.0* | 38.3 | 6.5 | -6.5 | 36.3* | -3.2
CC(=O)c1ccc(Nc2nc(C(N)C(C)C)cs2)cc1 (stereo not given) | · | -6.9 | · | · | 13.7 | -8.6 | · | ·
C[C@@H]1CN([C@H](C)CO)S(=O)(=O)c2ccc(Br)cc2O[C@H]1CN(C)C(=O)Nc1ccccc1 | · | 0.1 | · | · | 0.0 | 2.9 | · | ·
Cn1c(=O)[nH]c(=O)c2c1[nH]c(=S)n2CCCc1ccccc1 | · | -0.3 | 57.6* | -1.8 | -0.1 | -3.2 | 40.7* | 2.4
S=C(NCCCN1CCOCC1)NCCCN1CCOCC1 | 22.6 | 13.0 | 39.4* | 31.8 | -1.8 | -1.7 | 1.4 | 1.2
CCCCNC(=O)NC1(C(F)(F)F)Oc2ccccc2O1 | 3.5 | -1.7 | 81.0* | -8.8 | -7.1 | 4.1 | -26.1 | -6.7
O=C1CCCC/C1=C\Nc1ccc(C(=O)O)c(O)c1 | 42.9 | 4.1 | 33.1* | 9.3 | 0.3 | -5.8 | -18.8 | 2.2
CC1CCCC(NC(=O)CSc2ncnc3ccccc23)C1C (stereo not given) | · | 5.1 | · | 16.0 | -1.3 | -14.4 | · | ·
O=C(O)/C=C/C(=O)NCc1cn(-c2ccccc2)nc1-c1cccc(Br)c1 | -10.0 | 1.0 | 36.1* | 18.3 | 9.2 | -4.0 | -34.8 | -2.2
O=c1[nH]c(NCCO)nc2c1C1(CCCC1)Cc1ccccc1-2 | · | 10.5 | 1.9 | -0.2 | -25.5 | -14.2 | · | ·
COc1ccc(S(=O)(=O)N2CCCOC2CNC(=O)C(=O)NCc2ccccc2C)cc1 (stereo not given) | · | -2.5 | · | · | 1.3 | -2.2 | · | ·
SMILES | Hep lipid drop | HTR2A ag | PfM18AAP inh-1 | Arr AP2 block | HGIII-sPLA2 inh | CendR NRP1 mod | PfM18AAP inh-2 | CTSL1 counter
O=C(Nn1cnnc1)c1cccc(S(=O)(=O)N2CCOCC2)c1 | 5.0 | -0.2 | 38.2* | 15.6 | 5.6 | -2.1 | 32.9* | -0.5
N#C/C(Cn1c[n+](NC(=O)Nc2ccccc2)cn1)=N/O | · | 0.3 | 47.1* | -0.5 | 4.4 | 4.1 | 10.2 | 1.6
CN(C(=O)c1sc2nc(N3CCCC3)c3c(c2c1N)CC(C)(C)OC3)c1ccccc1 | -15.3 | 2.8 | 24.1 | 8.3 | -0.9 | -1.2 | · | ·
O=C(Nc1cccc(OC(F)(F)F)c1)C1Cc2c(-c3cccc(F)c3)ccnc2O1 (stereo not given) | · | -3.5 | · | · | -3.6 | 8.0 | · | ·
Cc1cc(C)cc(NS(=O)(=O)c2c(C(=O)N3CCOCC3)c(C)n(C)c2C)c1 | -17.0 | -2.9 | -2.0 | 7.8 | 4.6 | 7.1 | · | ·
CS(=O)(=O)Nc1ccc(C(=O)CC(=O)Nc2ccc([N+](=O)[O-])cc2)cc1 | -0.2 | 1.9 | 5.0 | 9.8 | -22.3 | -8.8 | · | ·
CC1=CC(=O)Nc2cncnc2N1 | · | -2.2 | · | 4.4 | 1.6 | 10.3 | · | ·
CCn1c(O)c(/C=N/n2cnnc2)sc1=S | · | 2.0 | 58.6* | 14.5 | -3.0 | -9.7 | 56.8* | 1.6
N#CC1=C(N)Nc2ncnn2C1c1ccccc1 (stereo not given) | -0.5 | · | 37.6* | · | · | · | -40.7 | 0.2
CC(C)=NNc1nc2c(c(=O)[nH]c(=O)n2C)n1CCCc1ccccc1 | -0.1 | -3.8 | 35.8* | -11.1 | 5.5 | 1.0 | -28.9 | -7.1
COc1ccc(/C=C2\CN(Cc3ccccc3)C/C(=C\c3ccc(OC)c(O)c3)C2=O)cc1O | -21.5 | -4.3 | 45.5* | 4.3 | -24.2 | 5.6 | 2.9 | -1.2
O=C(N/N=C/c1ccc(O)c(O)c1)c1cc(-c2ccccc2)nc2ccccc12 | -4.8 | -9.7 | 61.3* | -7.3 | -0.4 | -8.2 | 47.9* | -5.0
Nn1cnnc1N/N=C/c1ccc(Cl)c([N+](=O)[O-])c1 | -19.1 | -2.9 | 56.6* | 3.6 | -2.3 | 10.0 | -41.2 | -3.6
CC(C)c1cc(C(C)C)c(S(=O)(=O)N2CCC(C(=O)NCc3cccs3)CC2)c(C(C)C)c1 | · | · | · | · | -3.6 | · | · | ·
O=C(O)c1csc(N/N=C/c2ccc(Br)cc2)n1 | 35.7 | -1.0 | 33.2* | -1.3 | -3.6 | -5.8 | -41.6 | 1.1
CCN(CC)S(=O)(=O)c1ccc(N2CCCCC2)c(NC(=O)C2CSC3(C)CCC(=O)N23)c1 (stereo not given) | · | -3.7 | · | · | -6.3 | 4.1 | · | ·
COc1ccc(NS(=O)(=O)c2cc(NC(=O)CC(C)(C)C)ccc2N2CCCC2)cc1 | · | -3.5 | · | -3.5 | -5.9 | -15.9 | · | ·
